Here are results for five compounds from ChEMBL document CHEMBL1122917, “Vinblastin-23-oyl amino acid derivatives: chemistry, physicochemical data, toxicity, and antitumor activities against P388 and L1210 leukemias” (J Med Chem, 1985).

Experiment [1] deals with Mus musculus. As to the kind of experiment: Number of survivors of DBA2 mice on 60th day after inoculation with L1210 leukemia cell line intravenously at a dose of 58 mg/kg/day; 0/10. In kind it is functional. To be noted: route intravenous.
In experiment [2] the test system is Mus musculus. As to the kind of experiment: Number of survivors of DBA2 mice on 30th day after inoculation with L1210 leukemia cell line intravenously at a dose of 70 mg/kg/day; 0/10. In kind it is functional. Particulars: route intravenous.
Experiment [3] concerns Mus musculus. Nature of the experiment: Number of survivors on 30th day at dose 55 mg/kg/day in 10 mice implanted with P388 leukemia cell line for 1st scheduled day; 1/10. In kind it is functional.
The test system of experiment [4] is Mus musculus. As to the kind of experiment: Number of survivors on 30th day at dose 65 mg/kg/day in 10 mice implanted with P388 leukemia cell line; 7/9. In kind it is functional.
For experiment [5], the system named is Mus musculus. Nature of the experiment: Percent increase in life span at dose 55 mg/kg/day in 10 mice implanted with P388 leukemia cell line. In kind it is functional. The procedure, abridged:
(§1)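 Female DBA2 mice inoculated iv on day 0 with 10^4 P388 cells; single iv treatment on day 1 with drug as sulfate salt in physiological saline. Survival followed; %ILS from all deaths and survivors as (T/C × 100) − 100, maximal MST 30 days; survivors counted on days 30 and 60. Most experiments confirmed three times.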

The subject of experiment [6] is Mus musculus. Nature of the experiment: Percent increase in life span at dose 60 mg/kg/day in 10 mice implanted with P388 leukemia cell line for 1,5,9 schedule days. In kind it is functional.
Experiment [7] relates to Mus musculus. As to the kind of experiment: Number of survivors of DBA2 mice on 60th day after inoculation with L1210 leukemia cell line intravenously at a dose of 45 mg/kg/day; 0/10. In kind it is functional. Particulars: route intravenous.
The subject of experiment [8] is Mus musculus. Nature of the experiment: Number of survivors on 60th day at dose 60 mg/kg/day in 10 mice implanted with P388 leukemia cell line 1,5,9 scheduled days; 3/10. In kind it is functional.
Experiment [9] relates to Mus musculus. Nature of the experiment: Percent increase in life span at dose 60 mg/kg/day in 10 mice implanted with P388 leukemia cell line. In kind it is functional. In a few lines: as §1
Experiment [10] has as its system Mus musculus. As to the kind of experiment: Number of survivors on 30th day at dose 56 mg/kg/day in 10 mice implanted with P388 leukemia cell line; 4/10. In kind it is functional.
Experiment [11] concerns Mus musculus. As to the kind of experiment: Percent increase in life span at dose 6 mg/kg/day in 10 mice implanted with P388 leukemia cell line for 1st schedule day. In kind it is functional.
The subject of experiment [12] is Mus musculus. As to the kind of experiment: Number of survivors on 30th day at dose 9 mg/kg/day in 10 mice implanted with P388 leukemia cell line; 3/10. In kind it is functional.
Experiment [13] deals with Mus musculus. As to the kind of experiment: Number of survivors of DBA2 mice on 60th day after inoculation with L1210 leukemia cell line intravenously at a dose of 10 mg/kg/day; 0/10. Particulars: route intravenous. In kind it is functional.
Experiment [14] deals with Mus musculus. Nature of the experiment: Number of survivors on 30th day at dose 5 mg/kg/day in 9 mice implanted with P388 leukemia cell line; 1/9. In kind it is functional.
Experiment [15] deals with Mus musculus. Nature of the experiment: Percent increase in life span at dose 6 mg/kg/day in 7 mice implanted with P388 leukemia cell line for 1,8,15 schedule days from Exp-1. In kind it is functional.
The subject of experiment [16] is Mus musculus. As to the kind of experiment: Number of survivors on 60th day at dose 5 mg/kg/day in 9 mice implanted with P388 leukemia cell line; 0/10. In kind it is functional.
The subject of experiment [17] is Mus musculus. Nature of the experiment: Number of survivors on 60th day at dose 4 mg/kg/day in 10 mice implanted with P388 leukemia cell line; 0/9. In kind it is functional.
In experiment [18] the test system is Mus musculus. As to the kind of experiment: Number of survivors of DBA2 mice on 60th day after inoculation with L1210 leukemia cell line intraperitoneally at a dose of 0.33 mg/kg/day; 0/10. In kind it is functional. Particulars: route intraperitoneal.
Experiment [19] deals with Mus musculus. As to the kind of experiment: Number of survivors on 30th day at dose 4 mg/kg/day in 10 mice implanted with P388 leukemia cell line;5/10. In kind it is functional.
Experiment [20] deals with Mus musculus. As to the kind of experiment: Number of survivors of DBA2 mice on 30th day after inoculation with L1210 leukemia cell line intravenously at a dose of 5.5 mg/kg/day; 0/10. To be noted: route intravenous. In kind it is functional.
In experiment [21] the test system is Mus musculus. Nature of the experiment: Number of survivors of DBA2 mice on 30th day after inoculation with L1210 leukemia cell line intravenously at a dose of 6.5 mg/kg/day; 0/10. In kind it is functional. Particulars: route intravenous.
Experiment [22] relates to Mus musculus. As to the kind of experiment: Number of survivors of BDF1 mice on 30th day after inoculation with P388 leukemia cell line intraperitoneally at a dose of 2.7 mg/kg/day; 0/11. To be noted: route intraperitoneal.
For experiment [23], the system named is Mus musculus. Nature of the experiment: Number of survivors of DBA2 mice on 60th day after inoculation with L1210 leukemia cell line intravenously at a dose of 5.5 mg/kg/day; 0/10. Particulars: route intravenous. In kind it is functional.
Experiment [24] relates to Mus musculus. As to the kind of experiment: Number of survivors of DBA2 mice on 30th day after inoculation with L1210 leukemia cell line intravenously at a dose of 0.5 mg/kg/day; 0/10. In kind it is functional. Particulars: route intravenous.
The test system of experiment [25] is Mus musculus. As to the kind of experiment: Percent increase in life span of BDF1 mice after inoculation with P388 leukemia cells intraperitoneally at a dose of 0.22 mg/kg per day for 1-9 scheduled days. Particulars: P388, ip.
The test system of experiment [26] is Mus musculus. As to the kind of experiment: Number of survivors on 60th day at dose 1 mg/kg/day in 10 mice implanted with P388 leukemia cell line; 0/10. In kind it is functional.
Experiment [27] deals with Mus musculus. Nature of the experiment: Number of survivors on 30th day at dose 1 mg/kg/day in 10 mice implanted with P388 leukemia cell line; 0/10. In kind it is functional.
Experiment [28] relates to Mus musculus. As to the kind of experiment: Percent increase in life span of DBA2 mice after inoculation with L1210 leukemia intravenously at a dose of 0.5 mg/kg per day. In kind it is functional. Particulars: route intravenous.
Experiment [29] relates to Mus musculus. As to the kind of experiment: Number of survivors of DBA2 mice on 60th day after inoculation with L1210 leukemia cell line intravenously at a dose of 6.5 mg/kg/day; 0/10. In kind it is functional. Particulars: route intravenous.
Experiment [30] relates to Mus musculus. As to the kind of experiment: Percent increase in life span of BDF1 mice after inoculation with P388 leukemia intraperitoneally at a dose of 1 mg/kg per day. To be noted: P388, ip.
Experiment [31] has as its system Mus musculus. Nature of the experiment: Percent increase in life span of DBA2 mice after inoculation with L1210 leukemia intravenously at a dose of 5.5 mg/kg per day. In kind it is functional. To be noted: route intravenous.
The test system of experiment [32] is Mus musculus. Nature of the experiment: Number of survivors on 60th day at dose 2 mg/kg/day in 10 mice implanted with P388 leukemia cell line for 1st scheduled day; 0/10. In kind it is functional.
In experiment [33] the test system is Mus musculus. Nature of the experiment: Number of survivors on 60th day at dose 2.5 mg/kg/day in 10 mice implanted with P388 leukemia cell line; 0/10. In kind it is functional.
Experiment [34] relates to Mus musculus. As to the kind of experiment: Number of survivors of DBA2 mice on 30th day after inoculation with L1210 leukemia cell line intravenously at a dose of 2.5 mg/kg/day; 0/11. In kind it is functional. To be noted: route intravenous.
Experiment [35] has as its system Mus musculus. Nature of the experiment: Number of survivors on 30th day at dose 3 mg/kg/day in 10 mice implanted with P388 leukemia cell line; 0/9. In kind it is functional.
In experiment [36] the test system is Mus musculus. As to the kind of experiment: Percent increase in life span at dose 2.5 mg/kg/day in 10 mice implanted with P388 leukemia cell line for 1st scheduled day. In kind it is functional.
For experiment [37], the system named is Mus musculus. As to the kind of experiment: Number of survivors on 30th day at dose 8 mg/kg/day in 10 mice implanted with P388 leukemia cell line; 0/10. In kind it is functional.
The subject of experiment [38] is Mus musculus. Nature of the experiment: Number of survivors of DBA2 mice on 30th day after inoculation with L1210 leukemia cell line intravenously at a dose of 3 mg/kg/day; 0/11. In kind it is functional. Particulars: route intravenous.
Experiment [39] relates to Mus musculus. As to the kind of experiment: Percent increase in life span at dose 3 mg/kg/day in 10 mice implanted with P388 leukemia cell line; 0/10. In kind it is functional.
For experiment [40], the system named is Mus musculus. Nature of the experiment: Percent increase in life span at dose 2 mg/kg/day in 10 mice implanted with P388 leukemia cell line for 1st scheduled day. In kind it is functional.

Molecules are shown by their SMILES.

A word on the ILS: it is how much longer treated animals lived than controls. A high value points to a large benefit in survival. With `CCOC(=O)[C@H](Cc1c[nH]c2ccccc12)NC(=O)[C@@]1(O)[C@H](O)[C@]2(CC)C=CCN3CC[C@@]4(c5cc([C@@]6(C(=O)OC)C[C@H]7C[N@](CCc8c6[nH]c6ccccc86)C[C@](O)(CC)C7)c(OC)cc5N(C)[C@@]14C)[C@@H]32`, the Survivors in the experiment with Mus musculus [1] was determined as 0; with Mus musculus [2] it was 0; in the experiment with Mus musculus [3], 1; in the experiment on Mus musculus [4], 7; in the experiment on Mus musculus [7] it was 0; in the experiment with Mus musculus [8] it was 3. The same compound gave a Survivors in the experiment with Mus musculus [10] of 4. For the same compound, the ILS at 55 mg/kg/day with Mus musculus [5] is more than 183%. The ILS at 60 mg/kg/day in the experiment on Mus musculus [6] was more than 426%; in the experiment with Mus musculus [9] it was more than 178%.

Turning to `CCOC(=O)[C@@H](NC(=O)[C@@]1(O)[C@H](O)[C@]2(CC)C=CCN3CC[C@@]4(c5cc([C@@]6(C(=O)OC)C[C@H]7C[N@](CCc8c6[nH]c6ccccc86)C[C@](O)(CC)C7)c(OC)cc5N(C)[C@@]14C)[C@@H]32)[C@@H](C)CC`, the ILS at 6 mg/kg/day was 74% with Mus musculus [11] and 150% with Mus musculus [15]. Further, the Survivors is 3 in the experiment on Mus musculus [12]; 0 in the experiment on Mus musculus [13]; 1 in the experiment on Mus musculus [14]; 0 in the experiment with Mus musculus [16]; 0 in the experiment on Mus musculus [17].

As for `CC[C@]1(O)C[C@@H]2CN(CCc3c([nH]c4ccccc34)[C@@](C(=O)OC)(c3cc4c(cc3OC)N(C)[C@H]3[C@@](O)(C(=O)OC)[C@H](OC(C)=O)[C@]5(CC)C=CCN6CC[C@]43[C@@H]65)C2)C1` [VINBLASTINE], the values for the Survivors in the experiment with Mus musculus [18] and with Mus musculus [19] were 0 and 5, respectively.

`CC[C@]1(O)C[C@H]2CN(CCc3c([nH]c4ccccc34)[C@@](C(=O)OC)(c3cc4c(cc3OC)N(C=O)[C@H]3[C@@](O)(C(=O)OC)[C@H](OC(C)=O)[C@]5(CC)C=CCN6CC[C@]43[C@@H]65)C2)C1` [VINCRISTINE]: the Survivors in the experiment on Mus musculus [20], with Mus musculus [21], with Mus musculus [22], with Mus musculus [23], in the experiment on Mus musculus [24] and with Mus musculus [26] was 0 in each case. In addition, the Survivors in the experiment with Mus musculus [27] and with Mus musculus [29] was 0 each time. In the experiment with Mus musculus [25], the increase in lifespan (ILS) at 0.22 mg/kg/day is 146%. This compound also returned an increase in lifespan (ILS) at 0.5 mg/kg/day with Mus musculus [28] of 1%. Besides, the increase in lifespan (ILS) at 1 mg/kg/day in the experiment on Mus musculus [30] came to 47%. In addition, the ILS at 5.5 mg/kg/day with Mus musculus [31] was determined as 26.6%.

Take `CC[C@]1(O)C[C@@H]2CN(CCc3c([nH]c4ccccc34)[C@@](C(=O)OC)(c3cc4c(cc3OC)N(C)[C@H]3[C@@](O)(C(N)=O)[C@H](O)[C@]5(CC)C=CCN6CC[C@]43[C@@H]65)C2)C1` [VINDESINE]: the Survivors in the experiment with Mus musculus [32], in the experiment with Mus musculus [33], in the experiment with Mus musculus [34], in the experiment with Mus musculus [35], with Mus musculus [37] and with Mus musculus [38] was 0 in each case. In the experiment with Mus musculus [36], the ILS at 2.5 mg/kg/day came out at 32%. Besides, the increase in life span (ILS) at 3 mg/kg/day in the experiment on Mus musculus [39] was determined as 49.2%. For the same compound, the increase in life span (ILS) at 2 mg/kg/day in the experiment with Mus musculus [40] came to 28%.
